# From ChEMBL document CHEMBL5512642, “Novel triterpenoid pyrones, phthalimides and phthalates are selectively cytotoxic in CCRF-CEM cancer cells - Synthesis, potency, and mitochondrial mechanism of action” (Eur J Med Chem, 2024)
# Active and inactive are the calls of the source. No cut-off for these calls is given here.
# Experiments:
# CCRF-CEM [1] = test: Induction of apoptosis in human CCRF-CEM cells assessed as reduction in Bcl-2 expression at 5 time of IC50 incubated for 24 hrs by Western blot analysis; assay type: functional, cell-based
# Summary of the method: (§1)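 Lysate 20 µg protein per lane on SDS-PAGE, transferred to nitrocellulose, blocked in 5% BSA/TBS-Tween. Probed overnight at 4 °C with anti-caspase-3, Bcl-2, Bcl-XL, β-actin, then HRP secondary 1 h. ECL chemiluminescence detection.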
# [2] = Cytotoxicity against human BJ cells assessed as reduction in cell viability incubated for 72 hrs by MTS assay; assay type: toxicity, cell-based
# [3] = Stability in human plasma assessed as compound remaining measured 30 mins by RF-MS analysis; assay type: ADME, cell-free; details: read-out: Stability
# Summary of the method: (§2)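 Compounds incubated in human plasma in vitro for up to 2 h. Percent remaining sampled at 15, 30, 60 and 120 min. Run in triplicate.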
# CCRF-CEM [4] = test: Induction of apoptosis in human CCRF-CEM cells assessed as early apoptotic cells at 5 time IC50 incubated for 24 hrs by Annexin V and propidium iodide staining based flow cytometry analysis (reference value: 1.4%); assay type: functional
# CCRF-CEM [5] = test: Cytotoxicity against human CCRF-CEM cells assessed as reduction in cell viability incubated for 72 hrs by MTS assay; assay type: functional, cell-based
# [6] = Apparent permeability of the compound across apical to basolateral side in human Caco-2 cells assessed as compound recovery; assay type: ADME, cell-based; details: read-out: Activity
# Summary of the method: (§3)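 Caco-2 and MDCK-MDR1 monolayers; transport measured in both directions, apical→basolateral and basolateral→apical. Efflux ratio taken from the two directions; ER > 2 counted as active efflux. Compound recovery reported. Cell-based permeability runs done in duplicate.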
# [7] = Metabolic stability in human liver microsomes assessed as compound remaining at measured at 30 mins in presence of NADPH by RF-MS analysis; assay type: ADME, Microsome; details: read-out: Stability
# Summary of the method: (§4)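 Human liver microsomes with NADPH cofactor to assess phase I oxidation. Compound remaining sampled at 15, 30 and 60 min; intrinsic clearance derived and categorized. Run in triplicate.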
# CCRF-CEM [8] = test: Induction of apoptosis in human CCRF-CEM cells assessed as reduction in Bcl-XL expression at 5 time of IC50 incubated for 24 hrs by Western blot analysis; assay type: functional, cell-based; summary of the method: as §1
# CEM-DNR = test: Cytotoxicity against human CEM-DNR cells assessed as reduction in cell viability incubated for 72 hrs by MTS assay; assay type: functional, cell-based
# K562 = test: Cytotoxicity against human K562 cells assessed as reduction in cell viability incubated for 72 hrs by MTS assay; assay type: functional, cell-based; details: K562, 72 h
# CCRF-CEM [9] = test: Antiproliferative activity against human CCRF-CEM cells assessed as reduction cell population at 1 time of IC50 by BrdU incorporation assay; assay type: functional, cell-based
# Summary of the method: (§5)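 Mitotic fraction scored with the pH3 Ser10 marker and DNA synthesis with BrdU incorporation. For transcription, cells received a short BrU pulse after the 24 h pre-incubation. Read by flow cytometry against untreated cells.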
# CCRF-CEM [10] = test: Antimitotic activity against human CCRF-CEM cells assessed as decrease in cell division at 5 times of IC50; assay type: functional, cell-based; summary of the method: as §5
# HCT 116 TP53(-/-) = test: Cytotoxicity against human HCT116-p53-null cells assessed as reduction in cell viability incubated for 72 hrs by MTS assay; assay type: functional, cell-based
# [11] = Stability in human plasma assessed as compound remaining measured 120 mins by RF-MS analysis; assay type: ADME, cell-free; details: read-out: Stability; summary of the method: as §2
# [12] = Stability in human plasma assessed as compound remaining measured 60 mins by RF-MS analysis; assay type: ADME, cell-free; details: read-out: Stability; summary of the method: as §2
# CCRF-CEM [13] = test: Induction of apoptosis in human CCRF-CEM cells assessed as necrotic cells at 5 time IC50 incubated for 24 hrs by Annexin V and propidium iodide staining based flow cytometry analysis (reference value: 0.; assay type: functional
# [14] = Efflux ratio of apparent permeability across basolateral to apical side over apical to basolateral side in human Caco-2 cells; assay type: ADME, cell-based; summary of the method: as §3
# CCRF-CEM [15] = test: Induction of apoptosis in human CCRF-CEM cells assessed as late apoptotic cells at 5 time IC50 incubated for 24 hrs by Annexin V and propidium iodide staining based flow cytometry analysis (reference value: 0.5%); assay type: functional
# [16] = Metabolic stability in human liver microsomes assessed as compound remaining at measured at 60 mins in presence of NADPH by RF-MS analysis; assay type: ADME, Microsome; details: read-out: Stability; summary of the method: as §4
# CCRF-CEM [17] = test: Induction of apoptosis in human CCRF-CEM cells assessed as early apoptotic cells at 1 time IC50 incubated for 24 hrs by Annexin V and propidium iodide staining based flow cytometry analysis (reference value: 1.4%); assay type: functional
# [18] = Cytotoxicity against human K562-Tax cells assessed as reduction in cell viability incubated for 72 hrs by MTS assay; assay type: functional, cell-based
# [19] = Efflux ratio of apparent permeability across basolateral to apical side over apical to basolateral side in MDCK-MDR1 cells; assay type: ADME, cell-based, Canis lupus familiaris; details: dog; summary of the method: as §3
# CCRF-CEM [20] = test: Induction of apoptosis in human CCRF-CEM cells assessed as necrotic cells at 1 time IC50 incubated for 24 hrs by Annexin V and propidium iodide staining based flow cytometry analysis (reference value: 0.1%); assay type: functional
# [21] = Metabolic stability in human liver microsomes assessed as compound remaining at measured at 15 mins in presence of NADPH by RF-MS analysis; assay type: ADME, Microsome; details: read-out: Stability; summary of the method: as §4
# CCRF-CEM [22] = test: Induction of apoptosis in human CCRF-CEM cells assessed as late apoptotic cells at 1 time IC50 incubated for 24 hrs by Annexin V and propidium iodide staining based flow cytometry analysis (reference value: 0.5%); assay type: functional
# [23] = Stability in human plasma assessed as compound remaining measured 15 mins by RF-MS analysis; assay type: ADME, cell-free; details: read-out: Stability; summary of the method: as §2
# CCRF-CEM [24] = test: Antiproliferative activity against human CCRF-CEM cells assessed as inhibition of RNA synthesis at 5 time of IC50 by BrdU incorporation assay; assay type: functional, cell-based; details: in the assay text read “BrU incorporation assay” for “BrdU incorporation assay”; summary of the method: as §5
# A549 = test: Cytotoxicity against human A549 cells assessed as reduction in cell viability incubated for 72 hrs by MTS assay; assay type: functional, cell-based; details: A549, 72 h
# [25] = Apparent permeability of the compound in MDCK-MDR1 cells at 10 uM incubated for 1 hr by RF-MS analysis; assay type: ADME, cell-based, Canis lupus familiaris; details: dog; summary of the method: as §3
# CCRF-CEM [26] = test: Induction of mitochondrial membrane potential loss in human CCRF-CEM cells assessed as cells with depolarized mitochondria (P2 gate) by measuring green fluorescence intensity at 1 time IC50 incubated for 24 hrs by JC-1 staining based flow cytometry (reference value: 2.1%)
# CCRF-CEM [27] = test: Induction of mitochondrial membrane potential loss in human CCRF-CEM cells assessed as cells with depolarized mitochondria (P2 gate) by measuring green fluorescence intensity at 5 time IC50 incubated for 24 hrs by JC-1 staining based flow cytometry (reference value: 2.1%)
# CCRF-CEM [28] = test: Induction of apoptosis in human CCRF-CEM cells assessed as viable cells at 5 time IC50 incubated for 24 hrs by Annexin V and propidium iodide staining based flow cytometry analysis (reference value: 98%); assay type: functional
# HCT-116 = test: Cytotoxicity against human HCT-116 cells assessed as reduction in cell viability incubated for 72 hrs by MTS assay; assay type: functional, cell-based; details: HCT-116, 72 h
# [29] = Apparent permeability of the compound across apical to basolateral side in MDCK-MDR1 cells assessed as compound recovery at 10 uM incubated for 1 hr by RF-MS analysis; assay type: ADME, cell-based, Canis lupus familiaris; details: dog, read-out: Activity; summary of the method: as §3
# [30] = Apparent permeability of the compound in human Caco-2 cells; assay type: ADME, cell-based; summary of the method: as §3
# [31] = Cytotoxicity against human MRC5 cells assessed as reduction in cell viability incubated for 72 hrs by MTS assay; assay type: toxicity, cell-based
# CCRF-CEM [32] = test: Induction of apoptosis in human CCRF-CEM cells assessed as viable cells at 1 time IC50 incubated for 24 hrs by Annexin V and propidium iodide staining based flow cytometry analysis (reference value: 98%); assay type: functional
# [33] = Plasma protein binding in human assessed as fraction bound at 10 uM by rapid equilibrium dialysis based RF-MS analysis; assay type: ADME, cell-free; details: read-out: PPB (converted)
# Summary of the method: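 Human plasma protein binding measured by equilibrium dialysis and reported as percent fraction bound. Run in triplicate.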
# U2OS = test: Cytotoxicity against human U2OS cells assessed as reduction in cell viability incubated for 72 hrs by MTS assay; assay type: functional, cell-based
# CCRF-CEM [34] = test: Antiproliferative activity against human CCRF-CEM cells assessed as reduction BruD positive cell at 5 time of IC50 by BrdU incorporation assay; assay type: functional, cell-based; summary of the method: as §5
# CCRF-CEM [35] = test: Induction of apoptosis in human CCRF-CEM cells assessed as reduction in caspase-3 expression at 5 time of IC50 incubated for 24 hrs by Western blot analysis; assay type: functional, cell-based; summary of the method: as §1
# CCRF-CEM [36] = test: Antiproliferative activity against human CCRF-CEM cells assessed as reduction BruD positive cell at 1 time of IC50 by BrdU incorporation assay; assay type: functional, cell-based; summary of the method: as §5
Compound,Activity (CCRF-CEM [1]),IC50 at 72 h [2],remaining at 0.5 h [3],Activity (CCRF-CEM [4]),IC50 (CCRF-CEM [5]),recovery [6],Activity (CCRF-CEM [8]),IC50 (CEM-DNR),IC50 (K562),Activity (CCRF-CEM [9]),Activity (CCRF-CEM [10]),IC50 (HCT 116 TP53(-/-)),remaining at 2 h [11],remaining at 1 h [12],Activity (CCRF-CEM [13]),Activity (CCRF-CEM [15]),remaining at 1 h [16],Activity (CCRF-CEM [17]),IC50 [18],Activity (CCRF-CEM [20]),other results
CC(C)[C@@H]1CC[C@]2(C(=O)O)CC[C@]3(C)[C@H](CC[C@@H]4[C@@]5(C)CC6=C(C7C(=O)N(c8ccccc8)C(=O)C7C=C6C(F)(F)F)C(C)(C)[C@@H]5CC[C@]43C)[C@@H]12 (stereo partly drawn),Active,25 µM,102%,5.2%,4.5 µM,84.2%,Active,> 50 µM,30 µM,Active,inactive,28 µM,89%,96.7%,0%,4.5%,56%,4.7%,> 50 µM,0%,"remaining at 0.5 h [7]: 92%; efflux ratio [14]: 63.5; efflux ratio [19]: 71.8; remaining at 0.25 h [21]: 92%; Activity (CCRF-CEM [22]): 2.9%; remaining at 0.25 h [23]: 99.2%; Activity (CCRF-CEM [24]): Active; IC50 (A549): 18 µM; Papp at 1 h, 10 µM [25]: 0.05 ×10⁻⁶ cm/s; Activity (CCRF-CEM [26]): 2.2%; Activity (CCRF-CEM [27]): 6.7%; Activity (CCRF-CEM [28]): 90.3%; IC50 (HCT-116): 29 µM; recovery at 1 h, 10 µM [29]: 86%; Papp [30]: 0.09 ×10⁻⁶ cm/s; IC50 at 72 h [31]: 28 µM; Activity (CCRF-CEM [32]): 92.4%; fraction unbound at 10 µM [33]: 0.403; IC50 (U2OS): 4.8 µM"
CC(C)[C@@H]1CC[C@]2(C(=O)O)CC[C@]3(C)[C@H](CC[C@@H]4[C@@]5(C)Cc6c(C(F)(F)F)cc(=O)oc6C(C)(C)[C@@H]5CC[C@]43C)[C@@H]12,Active,> 50 µM,97.7%,14.3%,3.5 µM,105%,Active,4.9 µM,23 µM,inactive,Active,18 µM,94.2%,97.5%,0%,15.8%,82%,4.8%,17 µM,0%,"Activity (CCRF-CEM [34]): Active; Activity (CCRF-CEM [35]): Active; remaining at 0.25 h [21]: 106%; Activity (CCRF-CEM [22]): 2.8%; remaining at 0.25 h [23]: 98.4%; Activity (CCRF-CEM [24]): Active; IC50 (A549): 11 µM; Papp at 1 h, 10 µM [25]: 0.27 ×10⁻⁶ cm/s; Activity (CCRF-CEM [26]): 4%; Activity (CCRF-CEM [27]): 28.6%; Activity (CCRF-CEM [28]): 69.9%; IC50 (HCT-116): 10 µM; recovery at 1 h, 10 µM [29]: 64.8%; Papp [30]: 0.15 ×10⁻⁶ cm/s; IC50 at 72 h [31]: 27 µM; Activity (CCRF-CEM [32]): 92.4%; Activity (CCRF-CEM [36]): inactive; fraction unbound at 10 µM [33]: 0.056; IC50 (U2OS): 19 µM"
